Shown are actives, neighbours in structure and some others; about 3.1% of the full set was active somewhere.
Cneo AK release: Cryptococcus neoformans cell lysis inducers, primary screen, AK release luminescence, single concentration | C. neoformans lysis, adenylate kinase release luminescence, 4 h; normalised: neutral wells 0, clomiphene wells 100 | lysis activity, % at 15 µM | 360,000 tested, 0.2% active | AID 651654, 2012;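 active = mean lysis activity across replicates of at least 80%, whatever share of replicates individually reach that level; inactive = mean lysis activity below 80%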
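Assay system: log-phase C. neoformans yeast / Quantity: yeast cell density of 5 × 10^6 cells/mL / Medium: fresh YPD growth medium / Compound: single dose / Timing: static 4 h at 37 °C with compound, 1 h detection / Measured by: adenylate kinase release luminescence / Read-out: lysis from increased AK signal / Benchmarks: Clomiphene as positive lysis control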
Env fusion inh: inhibitors of HIV-1 Env-driven cell-cell fusion, primary screen, HeLa-JRFL effector, CEM21 target cells, luciferase; inhibition, % at 12.3 µM; 360,000 tested, 1.1% active;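 active = mean replicate inhibition score of at least 50 and every replicate individually at or above 50; inconclusive = only one of the two criteria met; inactive = mean below 50 and not all replicates reaching 50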;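 also: 0% = plate neutral controls and 100% = maraviroc near 300 nM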
Ecoli rRNA inh: reduced GFP signal of wild-type E. coli, primary screen, bacterial rRNA inhibitor project, GFP/RFP fluorescence, OD600, single point; GFP signal change (wild-type ribosome), % (concentration not given with the values); E. coli WT GFP vs humanized-ribosome RFP mutants, 24 h; active compounds read low; DMSO median 0, no signal -100; 350,000 tested, 1.6% active;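 active = significant combined selectivity score with lowered wild-type GFP, culture density cut under 30%, mutant RFP and density less affected; inactive = any of these conditions unmet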
F508del corr: F508del CFTR correction, initial screen, CFBE line, single point | CFBE cells, YFP halide quenching; stimulated with forskolin plus potentiator P3; % fluorescence drop versus neutral controls | activity (quench increase), % at 7.58 µM | 350,000 tested, 0.36% active;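 active = mean added fluorescence quench of at least 8% versus neutral control, with both replicates also reaching 8%; inconclusive = only one of the mean or replicate conditions met; inactive = mean below 8% and not both replicates reaching 8%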;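 also: cells transiently co-express mutant CFTR-F508del with the halide-sensitive YFP; corrector assay measuring rescue of mutant channel to the surface after 24 h compound exposure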
miR-122 sensor: miR-122 Renilla sensor signal increase in Huh7, primary screen, miR-122 inhibitor project, cell-based, single point, plate reader; 340,000 tested, 0.3% active; AID 602342, 2012; Huh7 miR-122 Renilla luciferase sensor, 48 h; neutral wells = 0, positive control = 100; activation (reporter increase), % at 12.5 µM;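 active = mean replicate activation score at least 90 and every replicate individually at or above 90; inconclusive = only one of the two criteria met; inactive = neither criterion met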;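 also: higher luciferase means less miR-122 activity so hits act as miR-122 inhibitors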
GSIS activator: GLuc luminescence reporter in INS-1E cells, primary screen for activators of glucose-dependent secretion of insulin; 370,000 tested, 0.61% active; INS-1E GLuc reporter insulin secretion, 2-3 h; activation, % at 16.6 µM;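 active = lowest replicate activation of at least 40%, so every replicate reaches that level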;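 also: 0% = median of neutral control wells and 100% = median of IBMX positive control wells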
AID977621: growth inhibition of wild-type GFP E. coli, dose response, H69 mutant RFP, cherry-pick; shares compounds with Ecoli rRNA inh; E. coli wild-type GFP strain growth, fluorescence, 24 h; activity change, negative = inhibition at 50 µM; 1,900 tested, under 10 active; AID 977621, 2014;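 active = Wild-type ribosome reporter drop at least double the humanized mutant ribosome reporter drop, growth loss under a set limit; inconclusive = no clear call, values can overlap the other calls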;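 also: wild-type GFP and H69 mutant RFP strains grown together 50/50 in each well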
AID977628: E. coli growth inhibition, wild-type GFP versus h24 humanized RFP strain, dose response, h24 mutant RFP vs wild-type GFP, cherry-pick; shares compounds with Ecoli rRNA inh; E. coli WT GFP strain growth, fluorescence, 24 h; activity change, negative = inhibition at 50 µM; 1,900 tested, under 10 active;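 active = compound lowering the normal-ribosome reporter at least twice as much as the humanized-ribosome reporter, growth loss under a set limit; inconclusive = no clear call, values can overlap the other calls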;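 also: wild-type GFP and h24 humanized RFP strains co-cultured 1 to 1 per well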
Numbers without * were called inactive; ? = inconclusive; nt = no result given; [ ] = dose if it differs, or a comment.

SMILES	Cneo AK release	Env fusion inh	Ecoli rRNA inh	F508del corr	miR-122 sensor	GSIS activator	AID977621	AID977628
O=C(NC1CCCC(C(F)(F)F)C1)c1ccc([N+](=O)[O-])o1 (centres undefined)	0	nt	-24*	-5	nt	2	nt	?
CC(C)(C)NC(=O)C(c1ccncc1)N(Cc1ccc(F)cc1)C(=O)c1ccc(-c2ccccc2)[nH]1 (centres undefined)	nt	-2	-21*	6	nt	-15	10	1.3
COC(=O)c1nc(-c2ccc(C)cc2)[nH]c1C(C)(C)C	3	29	-21*	-4	4	-18	-13	-14
C[C@@H]1CN([C@H](C)CO)C(=O)c2cccc(NS(=O)(=O)c3ccc(Cl)cc3)c2O[C@@H]1CN(C)Cc1ccc2c(c1)OCO2	2	nt	-6	-1	4[16.7 µM]	-17	nt	nt
Fc1ccccc1C1CCN(Cc2nc(CC3CC3)no2)C1 (centres undefined)	nt	-15	-18*	2	nt	-10	-2.5	-5.5
O=c1c(Cl)c(Nc2cccc(Cl)c2)cnn1-c1nc2ccccc2s1	nt	-119	nt	nt	nt	-24	nt	nt
COCC(=O)N1C[C@@H](C)[C@H](OC)CN(C)C(=O)c2ccc(NC(=O)C3CCC3)cc2OC[C@@H]1C	-4	nt	2	2	15[16.7 µM]	-2	nt	nt
C=CCn1c(SCc2n[nH]c(=S)n2-c2ccccc2)nnc1-c1ccccc1	-2	-6	-22*	0	1	13	nt	?
Cc1[nH]nc2c1C(c1ccc(F)cc1)N(c1ccccc1)C2=O (centres undefined)	nt	-7	1	-1	nt	4	nt	nt
O=C(CSc1nc(C2CC2)nc2ccccc12)Nc1ccccc1N1CCOCC1	nt	10	-17*	1	nt	2	-6.2	-7.3
C[C@@H]1CCCCO[C@@H](CN(C)C)[C@@H](C)CN([C@@H](C)CO)C(=O)c2cc(NC(=O)Nc3cccc4ccccc34)ccc2O1	2	-8[16.7 µM]	-3	2	0[16.7 µM]	-21	-7	?
CC(C)CC#Cc1ccc([C@@H]2[C@@H](CO)N3C(=O)CN(C(=O)Cc4ccccc4)C[C@@H]23)cc1	nt	nt	-38*	-3	nt	-6	1.1	?
COc1ccc(OC)c(N(CC(=O)Nc2ccccc2F)S(=O)(=O)c2ccccc2)c1	nt	13	-24*	0	nt	nt	-11	nt
Cn1ccc2cc(-c3ccc4ncnc(NCc5cccs5)c4c3)ccc21	2	42	-24*	0	-3	nt	?	-11
O=C(O)CNC(=O)C(c1ccccc1)c1ccccc1	nt	4	-17*	-1	2	26	-6.8	-7
COc1ccc(C(=O)Nc2nc3ccccc3s2)cc1	-7	-273	-45	3	nt	-2	nt	nt
OC[C@@H]1[C@H](c2ccc(/C=C/c3ccccc3)cc2)[C@@H]2CN(Cc3ccncc3)CCCCN12	-1	nt	-58	6	5[16.7 µM]	12	nt	nt
Cc1cccc(OCCn2c(=O)oc3ccc(C)cc32)c1	-1	1	-27*	-2	-2	0	2.7	-1.3
Cc1noc(C)c1NC(=O)Nc1ccc2c(c1)C(=O)N([C@@H](C)CO)C[C@@H](C)[C@H](CN(C)C(=O)Nc1ccc3c(c1)OCO3)OCCCC[C@H](C)O2	-1	12[16.7 µM]	-2	-4	11[16.7 µM]	14	1.3	?
CC[C@@H]1[C@H]2CCCC(=O)N3CC[C@@H](C[C@@H]1OC(=O)NCc1ccccc1)[C@@H]23	0	-18	-8	-1	1	-5	nt	nt
CN(Cc1ccc(Cl)s1)C(=O)CNC(=O)CNC(=O)c1ccc(Cl)cc1Cl	0	nt	-27*	-3	nt	-26	nt	-5.2
CO[C@@H]1CN(C)C(=O)c2cc(NC(=O)C3CCC3)ccc2OC[C@@H](C)N(Cc2ccncc2)C[C@H]1C	-3	17[16.7 µM]	-3	3	0[16.7 µM]	6	nt	nt
